Results published in ChEMBL document CHEMBL1932938, “From COX-2 inhibitor nimesulide to potent anti-cancer agent: synthesis, in vitro, in vivo and pharmacokinetic evaluation” (Eur J Med Chem, 2012).
Calls of active or inactive are those of the source. The rule behind the calls is not given here.

Tests used:
[1] = tested on: M14; assay: Growth inhibition of human M14 cells after 48 hrs by SRB assay; assay type: functional
[2] = tested on: SK-BR-3; assay: Cell cycle arrest in human SK-BR-3 cells assessed as accumulation at S phase at 0.10 uM after 3 hrs using propidium iodide staining by FACS analysis; assay type: functional
Method in brief: (§1)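 SKBR-3 cells in RPMI1640 with 10% heat-inactivated FBS at 37 °C and 5% CO₂ were treated for the stated times. Cells were fixed overnight in 70% EtOH at −20 °C, then stained with propidium iodide buffer (38 mM sodium citrate pH 7.5, 69 µM PI, 120 µg/mL RNase A) for 15 min at room temperature in the dark. Up to 1×10⁴ gated cells were analyzed by flow cytometry, giving percent distribution per phase.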

[3] = tested on: OVCAR-4; assay: Growth inhibition of human OVCAR4 cells after 48 hrs by SRB assay; assay type: functional
[4] = tested on: SK-BR-3; assay: Cell cycle arrest in human SK-BR-3 cells assessed as accumulation at S phase at 0.25 uM after 18 hrs using propidium iodide staining by FACS analysis; assay type: functional
[5] = tested on: SK-BR-3; assay: Cell cycle arrest in human SK-BR-3 cells assessed as accumulation at G2/M phase at 0.50 uM after 12 hrs using propidium iodide staining by FACS analysis; assay type: functional; method in brief: as §1
[6] = tested on: SK-BR-3; assay: Cell cycle arrest in human SK-BR-3 cells assessed as accumulation at G2/M phase at 0.25 uM after 18 hrs using propidium iodide staining by FACS analysis; assay type: functional; method in brief: as §1
[7] = tested on: SW-620; assay: Growth inhibition of human SW620 cells after 48 hrs by SRB assay; assay type: functional
[8] = tested on: SK-BR-3; assay: Cell cycle arrest in human SK-BR-3 cells assessed as accumulation at Sub-G1 phase at 5 uM after 18 hrs using propidium iodide staining by FACS analysis; assay type: functional
[9] = tested on: SK-BR-3; assay: Cell cycle arrest in human SK-BR-3 cells assessed as accumulation at G2/M phase at 0.25 uM after 3 hrs using propidium iodide staining by FACS analysis; assay type: functional; method in brief: as §1
[10] = tested on: SK-BR-3; assay: Cell cycle arrest in human SK-BR-3 cells assessed as accumulation at Sub-G1 phase at 5 uM after 12 hrs using propidium iodide staining by FACS analysis; assay type: functional
[11] = tested on: HT-29; assay: Growth inhibition of human HT-29 cells after 48 hrs by SRB assay; assay type: functional
[12] = Cmax in Sprague-Dawley rat plasma at 20 mg/kg, ip; assay type: ADME, organism-based; set-up: dose 20 mg/kg, route intraperitoneal
Method in brief: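 Male Sprague–Dawley rats (300–350 g, n=3), fasted overnight, received one i.p. dose in PBS with 0.1% Tween80 and 20% DMSO. Blood (150 µL) was drawn from saphenous and femoral veins into heparinized tubes at 0–24 h, and plasma was stored at –20 °C. Samples underwent tert-butyl methyl ether/n-hexane extraction, then C18 isocratic LC-MS/MS in MRM mode with an internal standard; the method was validated over 0.1–100 ng/mL.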

[13] = tested on: COLO 205; assay: Growth inhibition of human COLO205 cells after 48 hrs by SRB assay; assay type: functional
[14] = tested on: SK-BR-3; assay: Cell cycle arrest in human SK-BR-3 cells assessed as accumulation at Sub-G1 phase at 0.25 uM after 3 hrs using propidium iodide staining by FACS analysis; assay type: functional
[15] = tested on: SK-BR-3; assay: Cell cycle arrest in human SK-BR-3 cells assessed as accumulation at G2/M phase at 5 uM after 18 hrs using propidium iodide staining by FACS analysis; assay type: functional; method in brief: as §1
[16] = tested on: SK-BR-3; assay: Cell cycle arrest in human SK-BR-3 cells assessed as accumulation at Sub-G1 phase at 0.10 uM after 24 hrs using propidium iodide staining by FACS analysis; assay type: functional
[17] = tested on: SK-BR-3; assay: Cell cycle arrest in human SK-BR-3 cells assessed as accumulation at Sub-G1 phase at 0.25 uM after 6 hrs using propidium iodide staining by FACS analysis; assay type: functional
[18] = tested on: HT-29; assay: Antitumor activity against human HT-29 cells xenografted in BALB/c athymic nu/nu mouse assessed as decrease in tumor size at 5 mg/kg/day, ip administered 5 times per week for 3 weeks; assay type: functional, organism-based
Method in brief: (§2)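 Athymic BALB/c nu/nu mice received s.c. HT29 cells in Matrigel, 200 µL per site at two flank sites. Treatment started at ~200 mm³: 5 mg/kg/d i.p., five times weekly for three weeks, in 1% DMSO/sesame oil; controls got vehicle. Three mice per group. Tumors were measured twice weekly by caliper, volume = width²×length/2. Tumors were excised and weighed at the end.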

[19] = tested on: HT-29; assay: Antitumor activity against human HT-29 cells xenografted in BALB/c athymic nu/nu mouse assessed as decrease in tumor weight at 5 mg/kg/day, ip administered 5 times per week for 3 weeks; assay type: functional, organism-based; method in brief: as §2
[20] = tested on: SK-BR-3; assay: Cell cycle arrest in human SK-BR-3 cells assessed as accumulation at S phase at 0.25 uM after 24 hrs using propidium iodide staining by FACS analysis; assay type: functional
[21] = tested on: SF-295; assay: Growth inhibition of human SF295 cells after 48 hrs by SRB assay; assay type: functional
[22] = tested on: SK-BR-3; assay: Cell cycle arrest in human SK-BR-3 cells assessed as accumulation at G2/M phase at 0.50 uM after 6 hrs using propidium iodide staining by FACS analysis; assay type: functional; method in brief: as §1
[23] = tested on: ACHN; assay: Growth inhibition of human ACHN cells after 48 hrs by SRB assay; assay type: functional
[24] = tested on: IGROV-1; assay: Growth inhibition of human IGROV1 cells after 48 hrs by SRB assay; assay type: functional
[25] = tested on: SK-BR-3; assay: Cell cycle arrest in human SK-BR-3 cells assessed as accumulation at Sub-G1 phase at 0.25 uM after 12 hrs using propidium iodide staining by FACS analysis; assay type: functional
[26] = tested on: MOLT-4; assay: Growth inhibition of human MOLT4 cells after 48 hrs by SRB assay; assay type: functional
[27] = tested on: SK-BR-3; assay: Cell cycle arrest in human SK-BR-3 cells assessed as accumulation at G1 phase at 0.25 uM after 12 hrs using propidium iodide staining by FACS analysis; assay type: functional; method in brief: as §1
[28] = tested on: Mus musculus; assay: Acute toxicity in nude mouse assessed as body weight loss at 100 to 400 mg/kg administered as single dose measured after 2 weeks; assay type: organism-based; set-up: dose 100-400 mg/kg; details: in vivo, 336 h

Q: Which results are given for `Cc1ccc(C)c(COc2cc(NC(=O)c3ccc4c(c3)OCO4)ccc2N(C)S(C)(=O)=O)c1`?
A: growth inhibition (GI) [1]: Dose-dependent effect; GI50 ([1]; M14, 48 h): 0.0757 µM; TGI ([1]; M14, 48 h): 0.669 µM; CC50 ([1]; M14, 48 h, read-out: LC50 (the source's name)): > 100 µM; Activity [2]: 17.2%; growth inhibition (GI) [3]: Dose-dependent effect; TGI ([3]; OVCAR-4, 48 h): > 100 µM; CC50 ([3]; OVCAR-4, 48 h, read-out: LC50 (the source's name)): > 100 µM; Activity [4]: 6.81%; Activity [5]: 24.26%; Activity [6]: 10.57%; growth inhibition (GI) [7]: Dose-dependent effect; GI50 ([7]; SW-620, 48 h): 0.112 µM; TGI ([7]; SW-620, 48 h): > 100 µM; CC50 ([7]; SW-620, 48 h, read-out: LC50 (the source's name)): > 100 µM; Activity [8]: 8.31%; Activity [9]: 10.77%; Activity [10]: 9.76%; growth inhibition (GI) [11]: Dose-dependent effect; GI50 ([11]; HT-29, 48 h): 0.0772 µM; TGI ([11]; HT-29, 48 h): 0.419 µM; CC50 ([11]; HT-29, 48 h, read-out: LC50 (the source's name)): > 100 µM; Cmax [12]: 1500 ng/mL; growth inhibition (GI) [13]: Dose-dependent effect; GI50 ([13]; COLO 205, 48 h): 0.318 µM; TGI ([13]; COLO 205, 48 h): 1.07 µM; CC50 ([13]; COLO 205, 48 h, read-out: LC50 (the source's name)): > 100 µM; Activity [14]: 3.23%; Activity [15]: 21.8%; Activity [16]: 11.78%; Activity [17]: 3.49%; Activity [18]: Active; Activity [19]: Active; Activity [20]: 10.87%; growth inhibition (GI) [21]: Dose-dependent effect; GI50 ([21]; SF-295, 48 h): 0.0983 µM; TGI ([21]; SF-295, 48 h): 0.626 µM; CC50 ([21]; SF-295, 48 h, read-out: LC50 (the source's name)): > 100 µM; Activity [22]: 13.9%; GI50 [23]: 0.687 µM; TGI [23]: > 100 µM; growth inhibition (GI) [23]: Dose-dependent effect; CC50 ([23]; read-out: LC50 (the source's name)): > 100 µM; growth inhibition (GI) [24]: Dose-dependent effect; GI50 ([24]; IGROV-1, 48 h): 0.237 µM; TGI ([24]; IGROV-1, 48 h): > 100 µM; CC50 ([24]; IGROV-1, 48 h, read-out: LC50 (the source's name)): > 100 µM; Activity [25]: 6.85%; growth inhibition (GI) [26]: Dose-dependent effect; GI50 ([26]; MOLT-4, 48 h): 0.163 µM; TGI ([26]; MOLT-4, 48 h): > 100 µM; CC50 ([26]; MOLT-4, 48 h, read-out: LC50 (the source's name)): > 100 µM; Activity [27]: 73.62%; Activity [28]: Non-toxic
